Measurements collected from several papers.
Each line is one published result; the experiments were not run side by side.
Target: BMP-2-inducible protein kinase (BMP2K, Homo sapiens, UniProt Q9NSY1)

Compound	test	setting	remaining binding [%]
O=C(NCC1CCOCC1)c1n[nH]cc1NC(=O)c1c(F)cccc1F	binding, competition with immobilised ligand	1 µM	81
CN(C)c1ncnc(-c2ccc3nc(Nc4cc(CN5CCN(C(=O)CC(F)(F)F)CC5)ccn4)[nH]c3c2)c1Cl	cell-free assay, competition with immobilised ligand	1 µM	100
C[C@H]1CCN(c2nccc(-c3cnn4ncccc34)n2)C1	binding	1 µM	83
Cc1cc(NC(=O)c2cccc(S(F)(F)(F)(F)F)c2)cc(-n2ccn3nc(-c4cccnc4)cc23)c1	cell-free assay, competition with immobilised ligand	1 µM	65.9
N[C@H]1CCN(c2nccc(-c3cnn4ncccc34)n2)C1	binding	1 µM	88
O=C1NC(c2ccccn2)Sc2ccccc21 (stereo not shown)	cell-free assay, competition with immobilised ligand	1 µM	88
O=C(NCCCN1CCOCC1)c1ccc(Nc2nccc(-c3cc4ccccc4s3)n2)cc1	binding, competition with immobilised ligand	1 µM	0.7
COc1cnc(Nc2cccc(S(N)(=O)=O)c2)nc1N1CCN(c2ccccc2)CC1	binding, competition with immobilised ligand	1 µM	57
Nc1ncc2c(n1)-c1c([nH]c3ccc(C#CC4CC4)cc13)CCCC2	binding, competition with immobilised ligand	1 µM	88
CN(c1nccc(-c2cnn3ncccc23)n1)C1CC1	binding	1 µM	100
CCN1CCN(Cc2ccc(C(=O)Nc3ccc(C)c(Oc4ccc5c(c4)CC(=O)N5)c3)cc2C(F)(F)F)CC1	binding, competition with immobilised ligand	1 µM	100
Cc1nc(N2CC[C@@H](O)C2)ncc1-c1cc(C(F)(F)F)cc2[nH]ncc12	binding, competition with immobilised ligand	1 µM	100
FC(F)(F)Oc1cccc(-c2cnc3ccc(-c4ccncc4)nn23)c1	binding, competition with immobilised ligand	5 µM	8.3
CN(C)c1ncc(F)c(-c2cnn3ncccc23)n1	binding	1 µM	100
O=C(NCCCN1CCOCC1)c1ccc(Nc2ncc(Cl)c(-c3ccc(Cl)s3)n2)cc1	binding, competition with immobilised ligand	1 µM	0.1
CN(C)c1nccc(-c2cnc3ncccn23)n1	binding	1 µM	100
O=C(N1CCS(=O)(=O)CC1)N1C[C@H](c2ccc(OC(F)(F)F)cc2)C[C@H](c2nc(C3CC3)no2)C1	cell-free assay, competition with immobilised ligand	1 µM	97
CN(C)c1nccc(-c2cnn3ncccc23)n1	binding	1 µM	100
C=CC(=O)N1CCC(C(=O)NCC(=O)N2CCN(c3nc(-c4cnc(N)nc4C(F)F)nc(N4CCOCC4)n3)CC2)CC1	binding, competition with immobilised ligand	1 µM	94
O=C(c1ccc(Nc2ncc(Cl)c(-c3ccc(Cl)s3)n2)cc1)N1CCC(N2CCCC2)CC1	binding, competition with immobilised ligand	1 µM	0.1
c1cnn2ncc(-c3ccnc(N4CCC45COC5)n3)c2c1	binding	1 µM	61
CNC(=O)c1ccc(Nc2ncc(C(F)(F)F)c(NCc3nccnc3N(C)S(C)(=O)=O)n2)cc1	cell-free assay, competition with immobilised ligand	0.1 µM	81
